Source: ChEMBL document CHEMBL1649427, “Inactivation of the glycoside hydrolase NagZ attenuates antipseudomonal beta-lactam resistance in Pseudomonas aeruginosa” (Antimicrob Agents Chemother, 2009)
In brackets after ≈: the same amount, converted by molar mass.

How the values were obtained:
Pseudomonas aeruginosa [1] = assay: Antimicrobial activity against ampDh2 gene-deficient Pseudomonas aeruginosa PAO1 after 18 hrs by broth microdilution method in presence of 0.5 mM nagZ inhibitor EtBuPUG; type: functional; details: PAO1, 18 h
Procedure, shortened: (§1)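 Wells are then inoculated with 100 μl culture and incubated 18 h at 37°C. The MIC is the lowest concentration with no growth. Triplicate determinations.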

Pseudomonas aeruginosa [2] = assay: Antimicrobial activity against ampDh3 gene-deficient Pseudomonas aeruginosa PAO1 after 18 hrs by broth microdilution method in presence; type: functional; details: PAO1, 18 h; procedure, shortened: as §1
Pseudomonas aeruginosa [3] = assay: Antimicrobial activity against ampDh3 gene-deficient Pseudomonas aeruginosa PAO1 after 18 hrs by broth microdilution method in presence of 0.5 mM nagZ inhibitor EtBuPUG; type: functional; details: PAO1, 18 h; procedure, shortened: as §1
Pseudomonas aeruginosa [4] = assay: Antimicrobial activity against ampDDh2 gene-deficient Pseudomonas aeruginosa PAO1 after 18 hrs by broth microdilution method in presence; type: functional; details: PAO1, 18 h; procedure, shortened: as §1
Pseudomonas aeruginosa [5] = assay: Antimicrobial activity against ampDDh2 gene-deficient Pseudomonas aeruginosa PAO1 after 18 hrs by broth microdilution method in presence of 0.5 mM nagZ inhibitor EtBuPUG; type: functional; details: PAO1, 18 h; procedure, shortened: as §1
Pseudomonas aeruginosa [6] = assay: Antimicrobial activity against ampDDh3 gene-deficient Pseudomonas aeruginosa PAO1 after 18 hrs by broth microdilution method in presence; type: functional; details: PAO1, 18 h; procedure, shortened: as §1
Pseudomonas aeruginosa [7] = assay: Antimicrobial activity against ampDDh3 gene-deficient Pseudomonas aeruginosa PAO1 after 18 hrs by broth microdilution method in presence of 0.5 mM nagZ inhibitor EtBuPUG; type: functional; details: PAO1, 18 h; procedure, shortened: as §1
Pseudomonas aeruginosa [8] = assay: Antimicrobial activity against ampDh2 and ampDh3 gene-deficient Pseudomonas aeruginosa PAO1 after 18 hrs by broth microdilution method; type: functional; details: PAO1, 18 h; procedure, shortened: as §1
Pseudomonas aeruginosa [9] = assay: Antimicrobial activity against ampDh2 and ampDh3 gene-deficient Pseudomonas aeruginosa PAO1 after 18 hrs by broth microdilution method in presence of 0.5 mM nagZ inhibitor EtBuPUG; type: functional; details: PAO1, 18 h; procedure, shortened: as §1
Pseudomonas aeruginosa [10] = assay: Antimicrobial activity against ampDDh2 and ampDh3 gene-deficient Pseudomonas aeruginosa PAO1 after 18 hrs by broth microdilution method in presence of 0.5 mM nagZ inhibitor EtBuPUG; type: functional; details: PAO1, 18 h; procedure, shortened: as §1
Pseudomonas aeruginosa [11] = assay: Antimicrobial activity against Pseudomonas aeruginosa PAO1 after 18 hrs by using 30 ug/disk by agar diffusion method; type: functional
Procedure, shortened: (§2)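 Cultures grown in Mueller-Hinton broth at 37°C to OD600 ~0.5, pelleted, resuspended in 2 ml broth and streaked on Mueller-Hinton agar. Inhibition zone diameter measured after overnight incubation at 37°C. Triplicate determinations.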

Pseudomonas aeruginosa [12] = assay: Antimicrobial activity against Pseudomonas aeruginosa PAO1 after 18 hrs by using 30 ug/disk by agar diffusion method in presence of 0.5 mM nagZ inhibitor EtBuPUG; type: functional
Procedure, shortened: (§3)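 Cultures grown in Mueller-Hinton broth at 37°C to OD600 ~0.5, pelleted, resuspended in 2 ml broth and streaked on Mueller-Hinton agar. […] Inhibition zone diameter measured after overnight incubation at 37°C. Triplicate determinations.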

Pseudomonas aeruginosa [13] = assay: Antimicrobial activity against ampDh2 gene-deficient Pseudomonas aeruginosa PAO1 using 30 ug/disk by agar diffusion method; type: functional; procedure, shortened: as §2
Pseudomonas aeruginosa [14] = assay: Antimicrobial activity against ampDh2 gene-deficient Pseudomonas aeruginosa PAO1 using 30 ug/disk by agar diffusion method in presence of 0.5 mM nagZ inhibitor EtBuPUG; type: functional; procedure, shortened: as §3
Pseudomonas aeruginosa [15] = assay: Antimicrobial activity against ampDDh2 and ampDh3 gene-deficient Pseudomonas aeruginosa PAO1 after 18 hrs using […] by agar diffusion method; type: functional; procedure, shortened: as §3
Pseudomonas aeruginosa [16] = assay: Antimicrobial activity against ampDDh2 and ampDh3 gene-deficient Pseudomonas aeruginosa PAO1 after 18 hrs using […] by agar diffusion method in presence of 0.5 mM nagZ inhibitor EtBuPUG; type: functional; procedure, shortened: as §2
Pseudomonas aeruginosa [17] = assay: Ratio of MIC for ampDh2 gene-deficient Pseudomonas aeruginosa PAO1 after 18 hrs by broth microdilution method in presence of 0.5 mM nagZ inhibitor EtBuPUG to MIC for ampDh2 gene-deficient Pseudomonas aeruginosa PAO1 in absence of nagZ inhibitor EtBuPUG; type: functional
Procedure, shortened: (§4)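 Broth microdilution in Mueller-Hinton broth. Serial β-lactam dilutions in 80 μl broth, plus 20 μl EtBuPUG (5 mM stock in H₂O) or 20 μl H₂O, then 100 μl culture grown to OD600 ~0.5. Plates incubated at 37°C for 18 h. MIC read as the antibiotic concentration in wells with no growth, with and without inhibitor. Triplicate.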

Pseudomonas aeruginosa [18] = assay: Ratio of MIC for ampDh3 gene-deficient Pseudomonas aeruginosa PAO1 after 18 hrs by broth microdilution method presence of 0.5 mM nagZ inhibitor EtBuPUG to MIC for ampDh3 gene-deficient Pseudomonas aeruginosa PAO1 in absence of nagZ inhibitor EtBuPUG; type: functional; procedure, shortened: as §4
Pseudomonas aeruginosa [19] = assay: Ratio of MIC for ampD gene-deficient Pseudomonas aeruginosa PAO1 after 18 hrs by broth microdilution method presence of 0.5 mM nagZ inhibitor EtBuPUG to MIC for […] gene-deficient Pseudomonas aeruginosa PAO1 in absence of nagZ inhibitor EtBuPUG; type: functional; procedure, shortened: as §4
Pseudomonas aeruginosa [20] = assay: Antimicrobial activity against Pseudomonas aeruginosa PAO1 harboring deltaampD::lox deltaampDh2::lox delta ampDh3::lox and plasmid pUCP27 after 18 hrs by Etest; type: functional; details: PAO1, 18 h
Procedure, shortened: (§5)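 Etest strips on Mueller-Hinton agar supplemented with 75 μg/ml tetracycline to maintain the vector or complementation plasmid, run per the manufacturer's recommendations; triplicate determinations.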

Pseudomonas aeruginosa [21] = assay: Antimicrobial activity against Pseudomonas aeruginosa PAO1 harboring deltaampD::lox deltaampDh2::lox delta ampDh3::lox and wild type nagZ gene after 18 hrs by Etest; type: functional; details: PAO1, 18 h; procedure, shortened: as §5
Pseudomonas aeruginosa [22] = assay: Antimicrobial activity against Pseudomonas aeruginosa PAO1 harboring deltaampD::lox deltaampDh2::lox deltaampDh3::lox deltanagZ::Gm after 18 hrs by Etest; type: functional; details: PAO1, 18 h
Procedure, shortened: (§6)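 Etest strips on Mueller-Hinton agar plates, run per the manufacturer's recommendations; MICs determined in triplicate.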

Pseudomonas aeruginosa [23] = assay: Antimicrobial activity against nagZ gene-deficient Pseudomonas aeruginosa PAO1 after 18 hrs by broth microdilution method; type: functional; details: PAO1, 18 h
Procedure, shortened: (§7)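 CLSI broth microdilution in cation-adjusted Mueller-Hinton medium with serial β-lactam dilutions. Each well holds 200 μl broth inoculated with ~10⁴ cells from starter cultures at OD600 ~0.5. Plates shaken at 37°C for 18 h. The MIC is read as the lowest antibiotic concentration showing no growth. Triplicate determinations.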

Pseudomonas aeruginosa [24] = assay: Antimicrobial activity against Pseudomonas aeruginosa PAO1 harboring deltaampD::lox deltaampDh2::lox delta ampDh3::lox after 18 hrs by Etest; type: functional; details: PAO1, 18 h; procedure, shortened: as §6
Pseudomonas aeruginosa [25] = assay: Antimicrobial activity against Pseudomonas aeruginosa PAO1 after 18 hrs by broth microdilution method; type: functional; details: PAO1, 18 h; procedure, shortened: as §7
Pseudomonas aeruginosa [26] = assay: Antimicrobial activity against Pseudomonas aeruginosa PAO1 after 18 hrs by broth microdilution method in presence of 0.5 mM nagZ inhibitor EtBuPUG; type: functional; details: PAO1, 18 h; procedure, shortened: as §1
Pseudomonas aeruginosa [27] = assay: Antimicrobial activity against ampD gene-deficient Pseudomonas aeruginosa PAO1 after 18 hrs by broth microdilution method in presence of 0.5 mM nagZ inhibitor EtBuPUG; type: functional; details: PAO1, 18 h; procedure, shortened: as §1
Pseudomonas aeruginosa [28] = assay: Antimicrobial activity against ampD gene-deficient Pseudomonas aeruginosa PAO1 after 18 hrs by broth microdilution method in absence of EtBuPUG; details: PAO1, 18 h
Pseudomonas aeruginosa [29] = assay: Antimicrobial activity against ampDh2 gene-deficient Pseudomonas aeruginosa PAO1 after 18 hrs by broth microdilution method in absence of EtBuPUG; details: PAO1, 18 h
Pseudomonas aeruginosa [30] = assay: Ratio of MIC for Pseudomonas aeruginosa PAO1 harboring deltaampD::lox deltaampDh2::lox deltaampDh3::lox to MIC for Pseudomonas aeruginosa PAO1 harboring deltaampD::lox deltaampDh2::lox deltaampDh3::lox deltanagZ::Gm
Pseudomonas aeruginosa [31] = assay: Antimicrobial activity against Pseudomonas aeruginosa PAO1 harboring deltaampD::lox deltaampDh2::lox deltaampDh3::lox after 18 hrs by broth microdilution method; type: functional; details: PAO1, 18 h; procedure, shortened: as §7
Pseudomonas aeruginosa [32] = assay: Antimicrobial activity against Pseudomonas aeruginosa PAO1 harboring deltaampD::lox deltaampDh2::lox delta ampDh3::lox after 18 hrs by broth microdilution method; type: functional; details: PAO1, 18 h; procedure, shortened: as §7
Pseudomonas aeruginosa [33] = assay: Antimicrobial activity against nagZ gene-deficient Pseudomonas aeruginosa PAO1 after 18 hrs by Etest; type: functional; details: PAO1, 18 h
Procedure, shortened: (§8)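 Strains are P. aeruginosa PAO1 and its insertional nagZ-inactivated derivative. MICs were read from Etest strips on Mueller-Hinton agar, following the manufacturer's recommendations. Each determination was done in triplicate.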

Pseudomonas aeruginosa [34] = assay: Antimicrobial activity against Pseudomonas aeruginosa PAO1 after 18 hrs by Etest; type: functional; details: PAO1, 18 h; procedure, shortened: as §8
Pseudomonas aeruginosa [35] = assay: Ratio of MIC for Pseudomonas aeruginosa PAO1 harboring deltaampD::lox deltaampDh2::lox deltaampDh3::lox deltanagZ::Gm in presence of beta-lactamase inhibitor Tazobactam to MIC for nagZ gene-deficient Pseudomonas aeruginosa PAO1 in presence of beta-lactamase inhibitor Tazobactam; type: functional
Pseudomonas aeruginosa [36] = assay: Antimicrobial activity against Pseudomonas aeruginosa PAO1 harboring deltaampD::lox deltaampDh2::lox deltaampDh3::lox deltanagZ::Gm after 18 hrs by Etest in presence of beta-lactamase inhibitor Tazobactam; type: functional; details: PAO1, 18 h
Pseudomonas aeruginosa [37] = assay: Antimicrobial activity against nagZ gene-deficient Pseudomonas aeruginosa PAO1 after 18 hrs by Etest in presence of beta-lactamase inhibitor Tazobactam; type: functional; details: PAO1, 18 h; procedure, shortened: as §8
Pseudomonas aeruginosa [38] = assay: Antimicrobial activity against Pseudomonas aeruginosa PAO1 harboring deltaampD::lox deltaampDh2::lox delta ampDh3::lox after 18 hrs by Etest in presence of beta-lactamase inhibitor Tazobactam; type: functional; details: PAO1, 18 h
Pseudomonas aeruginosa [39] = assay: Antimicrobial activity against Pseudomonas aeruginosa PAO1 after 18 hrs by Etest in presence of beta-lactamase inhibitor Tazobactam; type: functional; details: PAO1, 18 h; procedure, shortened: as §8

SMILES: CC(C)(O/N=C(\C(=O)N[C@@H]1C(=O)N2C(C(=O)[O-])=C(C[n+]3ccccc3)CS[C@H]12)c1csc(N)n1)C(=O)O [CEFTAZIDIME]
- MIC (Pseudomonas aeruginosa [1]): 0.19 µg/mL
- MIC (Pseudomonas aeruginosa [2]): 1 µg/mL (≈ 1.83 µM)
- MIC (Pseudomonas aeruginosa [3]): 0.5 µg/mL
- MIC (Pseudomonas aeruginosa [4]): 12 µg/mL (≈ 22 µM)
- MIC (Pseudomonas aeruginosa [5]): 6 µg/mL
- MIC (Pseudomonas aeruginosa [6]): 48 µg/mL (≈ 87.8 µM)
- MIC (Pseudomonas aeruginosa [7]): 48 µg/mL
- MIC (Pseudomonas aeruginosa [8]): 0.75 µg/mL (≈ 1.37 µM)
- MIC (Pseudomonas aeruginosa [9]): 0.75 µg/mL
- MIC (Pseudomonas aeruginosa [10]): 48 µg/mL
- inhibition zone (IZ) (Pseudomonas aeruginosa [11]): 11.4 mm
- inhibition zone (IZ) (Pseudomonas aeruginosa [12]): 13.1 mm
- inhibition zone (IZ) (Pseudomonas aeruginosa [13]): 10.1 mm
- inhibition zone (IZ) (Pseudomonas aeruginosa [14]): 12.3 mm
- inhibition zone (IZ) (Pseudomonas aeruginosa [15]): 9.2 mm
- inhibition zone (IZ) (Pseudomonas aeruginosa [16]): 9.5 mm
- Ratio (Pseudomonas aeruginosa [17]): 4
- Ratio (Pseudomonas aeruginosa [18]): 2
- Ratio (Pseudomonas aeruginosa [19]): 2
- MIC (Pseudomonas aeruginosa [20]): 12 µg/mL (≈ 22 µM)
- MIC (Pseudomonas aeruginosa [21]): 48 µg/mL (≈ 87.8 µM)
- MIC (Pseudomonas aeruginosa [22]): 12 µg/mL (≈ 22 µM)
- MIC (Pseudomonas aeruginosa [23]): 0.5 µg/mL (≈ 0.915 µM)
- MIC (Pseudomonas aeruginosa [24]): 48 µg/mL (≈ 87.8 µM)
- MIC (Pseudomonas aeruginosa [25]): 1 µg/mL (≈ 1.83 µM)
- MIC (Pseudomonas aeruginosa [26]): 0.5 µg/mL
- MIC (Pseudomonas aeruginosa [27]): 4 µg/mL
- MIC (Pseudomonas aeruginosa [28]): 8 µg/mL (≈ 14.6 µM)
- MIC (Pseudomonas aeruginosa [29]): 0.75 µg/mL (≈ 1.37 µM)
- Ratio (Pseudomonas aeruginosa [30]): 4

SMILES: O=C(O)c1cn(C2CC2)c2cc(N3CCNCC3)c(F)cc2c1=O [CIPROFLOXACIN]
- MIC (Pseudomonas aeruginosa [31]): 0.2 µg/mL (≈ 0.604 µM)
- MIC (Pseudomonas aeruginosa [23]): 0.2 µg/mL (≈ 0.604 µM)
- MIC (Pseudomonas aeruginosa [32]): 0.2 µg/mL (≈ 0.604 µM)
- MIC (Pseudomonas aeruginosa [25]): 0.2 µg/mL (≈ 0.604 µM)

SMILES: C[C@@H](O)[C@H]1C(=O)N2C(C(=O)O)=C(SCCNC=N)C[C@H]12 [IMIPENEM ANHYDROUS]
- MIC (Pseudomonas aeruginosa [22]): 1.5 µg/mL (≈ 5.01 µM)
- MIC (Pseudomonas aeruginosa [33]): 2 µg/mL (≈ 6.68 µM)
- MIC (Pseudomonas aeruginosa [24]): 1.5 µg/mL (≈ 5.01 µM)
- MIC (Pseudomonas aeruginosa [34]): 3 µg/mL (≈ 10 µM)

SMILES: CCN1CCN(C(=O)N[C@@H](C(=O)N[C@@H]2C(=O)N3[C@@H]2SC(C)(C)[C@@H]3C(=O)O)c2ccccc2)C(=O)C1=O [PIPERACILLIN]
- Ratio (Pseudomonas aeruginosa [35]): 10
- MIC (Pseudomonas aeruginosa [36]): 16 µg/mL
- MIC (Pseudomonas aeruginosa [22]): 24 µg/mL (≈ 46.4 µM)
- MIC (Pseudomonas aeruginosa [37]): 1.5 µg/mL
- MIC (Pseudomonas aeruginosa [33]): 1 µg/mL (≈ 1.93 µM)
- MIC (Pseudomonas aeruginosa [38]): ≥ 256 µg/mL
- MIC (Pseudomonas aeruginosa [24]): > 256 µg/mL
- MIC (Pseudomonas aeruginosa [39]): 1 µg/mL
- MIC (Pseudomonas aeruginosa [34]): 1 µg/mL (≈ 1.93 µM)
